Data reported in ChEMBL document CHEMBL5107936, “Anti-amyloidogenic indolizino[3,2-c]quinolines as imaging probes differentiating dense-core, diffuse, and coronal plaques of amyloid-β” (RSC Med Chem, 2021).

Assays:
[1] = system: HT-22; experiment: Cytotoxicity against mouse HT-22 cells assessed as reduction in cell viability incubated for 18 hrs by MTT assay; assay type: toxicity, cell-based; conditions: ht-22, 18 h
[2] = target: Amyloid-beta precursor protein (Homo sapiens) (UniProt P05067); experiment: Inhibition of Amyloid beta (1 to 42 ) (unknown origin) aggregation assessed as fibrilization amyloid beta by measuring beta sheets at 1 to 50 uM incubated for 3 days by Thioflavin T based fluorescence assay; conditions: dose 1-50 µM, time 3.0 day
Amyloid-beta precursor protein (Homo sapiens), sequence (P05067 whole entry): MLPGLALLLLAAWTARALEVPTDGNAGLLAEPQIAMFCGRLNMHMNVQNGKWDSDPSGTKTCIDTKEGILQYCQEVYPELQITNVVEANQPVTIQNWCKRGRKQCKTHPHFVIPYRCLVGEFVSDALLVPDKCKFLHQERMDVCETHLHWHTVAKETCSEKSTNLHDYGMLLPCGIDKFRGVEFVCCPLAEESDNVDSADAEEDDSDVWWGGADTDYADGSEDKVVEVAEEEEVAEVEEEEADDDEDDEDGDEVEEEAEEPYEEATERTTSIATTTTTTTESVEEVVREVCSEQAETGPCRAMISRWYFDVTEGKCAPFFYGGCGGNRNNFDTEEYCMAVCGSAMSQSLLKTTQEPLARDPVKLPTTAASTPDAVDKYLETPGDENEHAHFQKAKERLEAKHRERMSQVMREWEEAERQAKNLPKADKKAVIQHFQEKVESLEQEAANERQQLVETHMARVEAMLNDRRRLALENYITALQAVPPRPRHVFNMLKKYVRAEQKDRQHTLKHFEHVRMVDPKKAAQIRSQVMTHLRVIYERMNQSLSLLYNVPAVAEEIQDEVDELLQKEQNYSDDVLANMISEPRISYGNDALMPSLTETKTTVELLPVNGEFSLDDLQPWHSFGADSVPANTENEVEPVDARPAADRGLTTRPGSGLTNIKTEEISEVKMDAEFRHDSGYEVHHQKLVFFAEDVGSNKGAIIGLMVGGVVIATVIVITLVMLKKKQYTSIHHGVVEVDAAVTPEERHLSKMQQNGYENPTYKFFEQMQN

[3] = target: Amyloid-beta precursor protein (Homo sapiens) (UniProt P05067); experiment: Inhibition of Amyloid beta (1 to 42 ) (unknown origin) aggregation at 0.5 to 50 uM incubated for 3 days followed by incandescent lamp irradiation by photo-induced cross-linking of unmodified proteins method; conditions: dose 0.5-50 µM, time 3.0 day
Outline: (§1)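 Cross-linked Aβ products resolved on gels, imaged by fluorescence scanning and by silver staining. Band area quantified by densitometry and normalized to the 3-day aggregates, set as 100%.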

[4] = target: Amyloid-beta precursor protein (Homo sapiens) (UniProt P05067); experiment: Inhibition of Amyloid beta (1 to 42 ) (unknown origin) disaggregation assessed as reduction in mature fibril at 50 uM preincubated with amyloid beta followed by compound addition and measured after 3 days by Thioflavin T based fluorescence assay; conditions: time 3.0 day
[5] = target: Amyloid-beta precursor protein (Homo sapiens) (UniProt P05067); experiment: Inhibition of Amyloid beta (1 to 42 ) (unknown origin) disaggregation assessed as reduction in aggregation by measuring monomer band intensity at 0.5 to 50 uM incubated for 3 days followed by incandescent lamp irradiation by photo-induced cross-linking of unmodified proteins method; conditions: dose 0.5-50 µM, time 3.0 day; outline: as §1

Compound | Activity [1] | also measured
Cc1cccn2c1cc1c3ccccc3nc(-c3ccco3)c12 | Toxic | –
COc1cc(OC)cc(-c2nc3ccccc3c3cc4c(C)cccn4c23)c1 | Toxic | –
COc1ccc(-c2nc3ccccc3c3cc4c(C)cccn4c23)cc1OC | Toxic | inhibition [2]: > 30%; inhibition [3]: 20%; inhibition [4]: 40%
c1ccc2c(-c3nc4ccccc4c4cc5ccccn5c34)cccc2c1 | Toxic | –
Brc1ccc2cc3c4ccccc4nc(-c4ccco4)c3n2c1 | Toxic | inhibition [2]: > 30%
Cc1ccc(-c2nc3ccccc3c3cc4c(C)cccn4c23)cc1 | Toxic | –
COc1ccc(-c2nc3ccccc3c3c(-c4ccc(F)cc4)c4ccccn4c23)cc1 | Toxic | –
c1ccc(-c2nc3ccccc3c3cc4ccccn4c23)nc1 | Toxic | –
Clc1ccc(-c2nc3ccccc3c3cc4ccccn4c23)cc1 | Toxic | –
COC(=O)c1c2c3ccccc3nc(-c3ccc[nH]3)c2n2ccccc12 | Toxic | –
COc1ccc(-c2nc3ccccc3c3c(I)c4ccccn4c23)cc1 | Toxic | –
COc1cc(OC)cc(-c2nc3ccccc3c3cc4ccccn4c23)c1 | Toxic | –
c1csc(-c2nc3ccccc3c3cc4ccccn4c23)c1 | Toxic | –
CN(C)c1ccc(-c2nc3ccccc3c3cc4ccccn4c23)cc1 | Toxic | inhibition [2]: > 30%; inhibition [3]: 20%; inhibition [5]: 10%; inhibition [4]: > 60%
COc1cc(OC)cc(-c2ccc3cc4c5ccccc5nc(-c5cccc6ccccc56)c4n3c2)c1 | Toxic | inhibition [2]: > 30%
COc1ccc(-c2nc3ccccc3c3cc4ccccn4c23)cc1 | Toxic | –

Compound | Activity [1] | also measured
c1ccc(-c2nc3ccccc3c3cc4ccccn4c23)cc1 | Toxic | –
Cc1cccn2c1cc1c3ccccc3nc(-c3cc4ccccc4[nH]3)c12 | Toxic | inhibition [2]: > 30%; inhibition [4]: 40%
Brc1ccc(-c2nc3ccccc3c3cc4ccccn4c23)cc1 | Toxic | –
COc1ccc(-c2nc3ccccc3c3cc4ccc(-c5cc(OC)cc(OC)c5)cn4c23)cc1 | Toxic | –
Cc1cccn2c1cc1c3ccccc3nc(-c3cccc4ccccc34)c12 | Toxic | –
COc1cccc(-c2nc3ccccc3c3cc4ccccn4c23)c1 | Toxic | –
Brc1ccc(C2Nc3ccccc3-c3cc4ccccn4c32)cc1 (stereo unspecified) | Toxic | –
Cc1ccc2cc3c4ccccc4nc(-c4cccc5ccccc45)c3n2c1 | Toxic | –
Cc1cccn2c1cc1c3ccccc3nc(-c3cc4ccccc4o3)c12 | Toxic | –
COc1ccc(-c2nc3ccccc3c3cc4ccc(Br)cn4c23)cc1OC | Toxic | inhibition [2]: > 30%; inhibition [3]: 20%; inhibition [4]: 40%
Cc1cccn2c1cc1c3ccccc3nc(-c3cccc(F)c3)c12 | Toxic | –
COc1ccc(-c2nc3ccccc3c3cc4ccccn4c23)cc1OC | Toxic | –
Clc1ccc(-c2nc3ccccc3c3cc4ccccn4c23)s1 | Toxic | –
CCOC(=O)c1c2c3ccccc3nc(-c3ccc(OC)c(OC)c3)c2n2ccccc12 | Toxic | –
c1ccc2cc(-c3nc4ccccc4c4cc5ccccn5c34)ccc2c1 | Toxic | –
COc1cccc(-c2nc3ccccc3c3cc4c(C)cccn4c23)c1 | Toxic | –
